Hits are enriched below; roughly 1.8% of the tested compounds scored in any of these assays.
Rin1 Abl inh = inhibitors of Rin1-Abl protein binding, primary screen, biochemical, TR-FRET | Tyrosine-protein kinase ABL1 (Homo sapiens) + Ras and Rab interactor 1 (Homo sapiens), … | inhibition, % at 7.35 µM | hit rate 0.4% among 360,000; in the data active means inhibition above about 5%, passing the limit was not always enough
Target sequence (P00519 whole entry, looked up): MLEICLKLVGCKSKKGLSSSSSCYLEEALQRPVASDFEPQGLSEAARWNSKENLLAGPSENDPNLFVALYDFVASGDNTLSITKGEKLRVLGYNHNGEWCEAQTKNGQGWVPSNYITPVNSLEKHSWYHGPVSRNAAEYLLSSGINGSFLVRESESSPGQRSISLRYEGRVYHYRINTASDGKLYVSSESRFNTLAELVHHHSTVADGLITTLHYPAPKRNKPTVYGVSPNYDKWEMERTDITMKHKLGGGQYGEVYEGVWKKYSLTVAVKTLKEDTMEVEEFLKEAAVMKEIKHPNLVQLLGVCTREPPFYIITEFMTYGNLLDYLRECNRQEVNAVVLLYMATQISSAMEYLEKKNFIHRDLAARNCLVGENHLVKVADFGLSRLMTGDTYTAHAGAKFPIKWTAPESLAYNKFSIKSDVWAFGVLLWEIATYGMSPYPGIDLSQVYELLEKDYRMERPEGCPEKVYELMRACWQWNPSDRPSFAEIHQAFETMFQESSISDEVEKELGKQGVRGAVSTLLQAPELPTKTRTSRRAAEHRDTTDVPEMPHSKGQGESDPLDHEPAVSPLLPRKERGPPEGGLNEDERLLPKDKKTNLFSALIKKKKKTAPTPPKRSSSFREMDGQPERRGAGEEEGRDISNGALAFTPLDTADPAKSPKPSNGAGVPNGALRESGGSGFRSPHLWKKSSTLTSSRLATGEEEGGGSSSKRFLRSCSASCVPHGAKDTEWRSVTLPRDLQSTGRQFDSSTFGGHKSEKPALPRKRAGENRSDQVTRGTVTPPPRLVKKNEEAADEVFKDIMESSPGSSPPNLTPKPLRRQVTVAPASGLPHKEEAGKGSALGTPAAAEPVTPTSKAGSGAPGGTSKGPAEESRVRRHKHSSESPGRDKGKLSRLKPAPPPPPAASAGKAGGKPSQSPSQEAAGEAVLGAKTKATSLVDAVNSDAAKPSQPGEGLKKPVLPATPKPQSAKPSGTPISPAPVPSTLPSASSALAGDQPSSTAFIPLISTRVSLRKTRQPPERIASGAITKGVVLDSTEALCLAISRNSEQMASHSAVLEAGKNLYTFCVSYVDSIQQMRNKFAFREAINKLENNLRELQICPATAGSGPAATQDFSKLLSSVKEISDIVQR
Target sequence (Q13671 whole entry, looked up): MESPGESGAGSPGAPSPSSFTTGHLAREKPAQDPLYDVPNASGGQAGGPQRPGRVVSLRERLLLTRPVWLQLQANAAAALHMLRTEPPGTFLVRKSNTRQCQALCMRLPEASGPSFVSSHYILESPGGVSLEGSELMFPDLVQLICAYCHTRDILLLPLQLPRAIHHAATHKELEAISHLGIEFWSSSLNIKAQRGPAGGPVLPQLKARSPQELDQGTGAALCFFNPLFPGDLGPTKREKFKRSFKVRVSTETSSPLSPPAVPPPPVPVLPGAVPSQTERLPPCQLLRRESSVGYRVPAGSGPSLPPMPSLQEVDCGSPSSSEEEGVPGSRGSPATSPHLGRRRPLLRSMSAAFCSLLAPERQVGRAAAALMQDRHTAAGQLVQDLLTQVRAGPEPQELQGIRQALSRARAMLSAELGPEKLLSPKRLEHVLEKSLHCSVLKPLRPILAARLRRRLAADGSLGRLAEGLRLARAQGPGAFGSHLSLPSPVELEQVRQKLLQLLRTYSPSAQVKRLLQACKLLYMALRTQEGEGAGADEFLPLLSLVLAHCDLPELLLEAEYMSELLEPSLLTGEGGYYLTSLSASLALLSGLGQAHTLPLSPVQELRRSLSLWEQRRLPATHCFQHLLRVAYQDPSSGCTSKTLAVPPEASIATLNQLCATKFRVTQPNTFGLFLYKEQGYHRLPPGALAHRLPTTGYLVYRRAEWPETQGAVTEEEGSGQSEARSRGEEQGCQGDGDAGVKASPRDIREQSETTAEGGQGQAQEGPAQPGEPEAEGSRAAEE
Tb MetRS inh = T. brucei MetRS inhibitors, primary screen, biochemical, luminescence. purified T. brucei MetRS, ATP depletion, Kinase-Glo luminescence. hit rate 0.4% among 360,000. inhibition, % at 11.9 µM. methionyl-tRNA synthetase (Trypanosoma brucei brucei);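 active means inhibition above a per-plate cutoff of the control wells' mean inhibition plus 3 SD, cut at about 5.5% in these data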;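 further: 0% = DMSO wells median and 100% = median of wells with control inhibitor compound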
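assay system = parasite MetRS enzyme | timing = 15 min preincubation, 2 h reaction, all 25 °C | evaluation = percent inhibition relative to median high and low control wells | medium = HEPES buffer containing pyrophosphatase, BSA, spermine, DTT | compound = single dose, 11.9 µM final nominal, 0.9% final DMSO | detection = Kinase-Glo luminescence, ATP depletion format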
Rev-erbA mod = modulators of Rev-erb alpha DNA binding, primary screen, biochemical, FITC-DNA, fluorescence polarization, uHTS. Nuclear receptor subfamily 1 group D member 1 (Homo sapiens), P20393. Rev-erbα–FITC-DNA binding, 90 min. activity, % at 10 µM. hit rate 0.79% among 370,000. AID 1259318, 2017;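 active means activity above about 14%, limit read from the data; passing the limit was not always enough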;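 further: 0% = DMSO wells with 35 nM protein and 100% = DMSO wells with 750 nM protein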
PG9 binder = binders of HIV-1 gp120 antibody PG9, primary screen, biochemical, TR-FRET; hit rate 0.43% among 360,000; AID 624416, 2012; TR-FRET gp120-PG9 antibody binding; inhibition, % at 6.7 µM; HIV-1 gp120 / PG9 antibody interaction; in the data active means inhibition above about 8.5%
PG9 bind confirm = binders of anti-gp120 antibody PG9, confirmation, biochemical, TR-FRET | shares compounds with PG9 binder | TR-FRET PG9 antibody binding | inhibition, % at 6.7 µM | hit rate 90% among 1,500; in the data active means inhibition above about 9%
PGV04 counter = binders of control antibody PGV04, counter-screen for PG9 antibody binder project, biochemical, TR-FRET, distinct HIV envelope site | shares compounds with PG9 binder | hit rate 95% among 1,500 | inhibition, % at 6.7 µM | TR-FRET PGV04 antibody-gp120 binding; in the data active means inhibition above about 9.5%
PG9 binder DR = small-molecule binders of antibody PG9, dose response, biochemical, TR-FRET, HIV-1 gp120 antibody | shares compounds with PG9 binder | TR-FRET PG9 antibody-gp120 binding inhibition | IC50, µM | 95 tested, under 10 active | AID 651848, 2012; in the data active means IC50 below about 10 µM
PGV04 binding DR = binders of control antibody PGV04, dose response, counter-screen for PG9 antibody binder project, biochemical, TR-FRET, distinct HIV envelope site; IC50, µM; AID 651937, 2012; shares compounds with PG9 binder; TR-FRET binding to control antibody PGV04; hit rate 20% among 95
PG126 DR counter = binders of control antibody PG126, dose response, counter-screen for PG9 antibody binder project, biochemical, TR-FRET, distinct HIV envelope site; shares compounds with PG9 binder; TR-FRET binding to antibody PG126, counterscreen; IC50, µM; hit rate 20% among 95
Active calls of the source: *; x = no result shown. Unless noted, no stated cut-off is given here; in the data, active means IC50 below about 9 µM; inactive means the rest.

SMILES	Rin1 Abl inh	Tb MetRS inh	Rev-erbA mod	PG9 binder	PG9 bind confirm	PGV04 counter	others
COc1ccc(C)cc1NC(=O)COC(=O)c1ccc2c(c1)OCO2	0.8	-0.7	8.0	23.9*	23.7*	27.6*
CCOC(=O)CCc1c(C)c(C#N)c2nc3ccccc3n2c1-n1ccnc1C	-5.1	-1.2	-2.3	0.0	x	x
Cc1ccc(-c2nc3sc4c(c3c(=O)n2N)CC(C)(C)OC4)cc1	3.3	-0.5	15.5	0.0	x	x
N#CC(=C=[N-])C1=C(C#N)C(c2ccccc2F)C([n+]2ccccc2)C(O)(C2CC2)N1 (configuration not stated)	-73.0	0.0	-2.8	9.1*	16.0*	24.4*
O=C1CC(N2CCN(c3ccc(O)cc3)CC2)C(=O)N1Cc1cccs1 (configuration not stated)	2.2	-1.3	1.2	-1.9	x	x
S=c1[nH]nc(CCc2nc3ccccc3[nH]2)n1-c1ccccc1	2.0	0.3	-1.8	-3.1	x	x
Cc1ccc(S(=O)(=O)c2c(N)n(CCN3CCOCC3)c3nc4ccccc4nc23)cc1C	-2.2	0.0	20.1	25.5*	17.0*	29.5*
Cc1ccc(S(=O)(=O)Nc2nc3ccccc3nc2Nc2cccc(S(=O)(=O)N3CCCC3)c2)cc1	-1.3	-1.0	1.5	9.8*	12.1*	13.6*
CCc1ccccc1NC(=O)CC1SCCNC1=O (configuration not stated)	5.7	0.1	1.2	0.4	x	x
O=C(Cn1c(=S)[nH]c2ccccc2c1=O)N1CCN(c2ccc(F)cc2)CC1	-4.3	-0.1	9.2	10.5*	16.2*	26.2*
CCSc1nnc(NC(=O)COc2ccc3ccccc3c2)s1	-1.0	-1.7	9.0	13.8*	19.8*	35.4*
Cc1ccc(C(=O)NCC(=O)Nc2ccc(S(=O)(=O)Nc3cc(C)nc(C)n3)cc2)cc1	4.7	-0.3	2.4	2.1	x	x
CN1CCC(N(C)C(=O)c2sc3cc(F)ccc3c2Cl)CC1	2.1	-0.2	-5.8	-2.6	x	x
CCOc1cccc(-c2nn3c(-c4ccco4)nnc3s2)c1	-0.8	-0.4	0.2	11.9*	38.9*	29.0*	PG9 binder DR=>67.1;PGV04 binding DR=>67.1;PG126 DR counter=>67.1
O=C(Cn1c(=O)cnc2ccccc21)Nc1cccc(S(=O)(=O)N2CCOCC2)c1	4.3	0.6	-2.6	-0.2	x	x
O=C(O)c1cccc(N2C(=O)c3cccc4c(Cl)ccc(c34)C2=O)c1	1.8	-1.5	0.3	-0.5	x	x
Cc1nc2c(C)cccn2c(=O)c1NC(=O)c1cccs1	1.1	-0.6	3.4	-1.1	x	x
Cc1cc(SCC(=O)NC2CCCCC2)nc2ccccc12	-19.9	-1.2	8.6	18.0*	22.0*	26.7*
CC1CCN(C(=O)CSc2nc3ccccc3s2)CC1	-1.4	-0.3	0.7	-2.0	x	x
CC1(C)OC(=O)C(OCC2CC2)=C1c1ccc(S(C)(=O)=O)cc1	x	x	-4.3	x	x	x
Cc1cccc(-n2c(SCC(N)=O)nc3c(c2=O)C2(CCCC2)Cc2ccccc2-3)c1	-21.8	-0.8	-3.5	18.7*	20.4*	25.5*
CCc1cc2c(=O)c(-c3cnn(-c4ccccc4)c3)c(C)oc2cc1OCC(=O)Nc1cccc(C)c1	0.3	-0.6	17.7	-1.6	x	x
O=C(Nc1nccs1)c1cc2sccc2n1Cc1ccc(F)cc1	-1.6	-1.1	15.9	9.4*	14.8*	19.4*
COc1ccc(C(=O)Nc2nc3ccccc3s2)cc1	-5.5	0.8	1.0	-1.4	x	x
C=CCN1C(=O)[C@@H](CC(=O)NCc2ccc(OC)c(OC)c2)[C@]2(C(=O)OCC)CCCCC/C=C/12	x	x	1.4	x	x	x
SMILES	Rin1 Abl inh	Tb MetRS inh	Rev-erbA mod	PG9 binder	PG9 bind confirm	PGV04 counter	others
COc1ccc(Nc2nc(C)nc3c2oc2ccccc23)c(OC)c1	-29.7	-0.1	7.3	12.7*	14.5*	21.9*
NC(=O)CSc1nc2c(c(=O)n1-c1ccccc1)C1(CCCCC1)Cc1ccccc1-2	-3.9	-1.0	19.9	3.2	x	x
Cc1cc(N2C(=O)C(O)=C(C(=O)c3ccco3)C2c2ccccc2F)no1 (configuration not stated)	6.1	-1.2	-3.8	10.2*	9.8*	27.6*
CCOc1ccc(S(=O)(=O)Nc2nc3ccccc3nc2-n2ccc(=NC(=O)c3cccs3)cc2)cc1	1.3	-0.3	9.4	20.2*	31.3*	72.6*
COc1ccc(CCc2nc3ccccc3n2C(CCc2ccccc2)c2nc3ccccc3[nH]2)cc1 (configuration not stated)	x	3.9	6.5	0.0	x	x
CCOc1ccc2oc(C(=O)Nc3nccs3)c(C)c2c1	1.3	0.3	-4.3	7.1	x	x
O=C(CSc1nc2ccccc2c(=O)n1Cc1ccc(Cl)cc1)NCc1cccs1	-0.3	-0.8	15.5	16.6*	21.1*	30.1*
COc1ccc(C(=O)NCCN(C)C)c2nc3ccccc3cc12	-9.6	-0.3	8.3	22.5*	19.7*	17.9*	PG9 binder DR=>67.1;PGV04 binding DR=>67.1;PG126 DR counter=>67.1
COc1ccc(-n2c(SCC(=O)Nc3ccc(C)cc3)nc(O)c(Cc3ccccc3)c2=O)cc1	0.4	0.2	-3.0	-2.0	x	x
Cc1ccc(-n2nc3c(c2NC(=O)c2ccccc2Br)CS(=O)C3)cc1 (configuration not stated)	-2.3	-0.4	-1.7	8.8*	7.8	14.9*
O=C(CC1C(=O)NCCN1C(=O)Nc1ccccc1)Nc1cccc(C(F)(F)F)c1 (configuration not stated)	0.2	-1.6	0.7	-1.3	x	x
CC(=O)c1ccc(NC(=O)COc2ccccc2C(=O)Nc2ccc(C)cn2)cc1	-1.5	-0.5	13.3	26.3*	27.9*	42.1*
CCNC(=S)NNC(=O)c1cnccn1	x	x	-5.8	x	x	x
